Test results from ChEMBL document CHEMBL3046615, “Isolation of nematicidal compounds from Tagetes patula L. yellow flowers: structure-activity relationship studies against cyst nematode Heterodera zeae infective stage larvae” (2011).
The source made the active and inactive calls. The rule behind the calls is not given here.

Legend:
Heterodera zeae [1] = assay: Nematicidal activity against Heterodera zeae infective stage larvae assessed as nematode mortality at 0.5% under light conditions measured 48 hr post dose by stereoscopic microscopy; type: functional
Outline: (§1)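 Freshly hatched H. zeae second-stage juveniles, 100 per Petri plate, three replicates. Samples in MeOH, DMSO or water were tested in glass cavity blocks; petroleum ether samples were dried onto the block and larvae transferred on agar pieces. Percentages are dilutions of 30 mg/mL stocks (extracts/fractions) or 1 mg/mL stocks (pure compounds). Incubated at 28 ± 2 °C in light or dark box; mortality averaged over three replicates.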

Heterodera zeae [2] = assay: Nematicidal activity against Heterodera zeae infective stage larvae assessed as nematode mortality at 1% under dark conditions measured 24 hr post dose by stereoscopic microscopy; type: functional; outline: as §1
Heterodera zeae [3] = assay: Nematicidal activity against Heterodera zeae infective stage larvae assessed as nematode mortality at 0.125% under light conditions measured 48 hr post dose by stereoscopic microscopy; type: functional; outline: as §1
Heterodera zeae [4] = assay: Nematicidal activity against Heterodera zeae infective stage larvae assessed as nematode mortality at 0.25% under light conditions measured 48 hr post dose by stereoscopic microscopy; type: functional; outline: as §1
Heterodera zeae [5] = assay: Nematicidal activity against Heterodera zeae infective stage larvae assessed as nematode mortality at 0.125% under light conditions measured 24 hr post dose by stereoscopic microscopy; type: functional; outline: as §1
Heterodera zeae [6] = assay: Nematicidal activity against Heterodera zeae infective stage larvae assessed as nematode mortality at 0.25% under light conditions measured 24 hr post dose by stereoscopic microscopy; type: functional; outline: as §1
Heterodera zeae [7] = assay: Nematicidal activity against Heterodera zeae infective stage larvae assessed as nematode mortality at 0.5% under light conditions measured 24 hr post dose by stereoscopic microscopy; type: functional; outline: as §1
Heterodera zeae [8] = assay: Nematicidal activity against Heterodera zeae infective stage larvae assessed as nematode mortality at 1% under light conditions measured 24 hr post dose by stereoscopic microscopy; type: functional; outline: as §1
Heterodera zeae [9] = assay: Nematicidal activity against Heterodera zeae infective stage larvae assessed as nematode mortality at 0.125% under dark conditions measured 5 to 60 min post dose by stereoscopic microscopy; type: functional, organism-based
Outline: (§2)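 H. zeae freshly hatched second-stage juveniles, 100 per plate, three replicates, at 28 ± 2 °C under light or in a dark box. Dilutions are % of a stock: 30 mg/mL for extracts/fractions, 1 mg/mL for pure compounds. Methanol-, DMSO- or water-soluble samples were tested in glass cavity blocks. Petroleum ether-soluble samples were air-dried in the block and covered with agar pieces bearing cultured larvae. Mortality was followed over 5–60 min; each value is the mean of three experiments.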

Heterodera zeae [10] = assay: Nematicidal activity against Heterodera zeae infective stage larvae assessed as nematode mortality at 0.25% under dark conditions measured 5 to 60 min post dose by stereoscopic microscopy; type: functional, organism-based; outline: as §2
Heterodera zeae [11] = assay: Nematicidal activity against Heterodera zeae infective stage larvae assessed as nematode mortality at 0.5% under dark conditions measured 5 to 60 min post dose by stereoscopic microscopy; type: functional, organism-based; outline: as §2
Heterodera zeae [12] = assay: Nematicidal activity against Heterodera zeae infective stage larvae assessed as nematode mortality at 1% under dark conditions measured 5 to 60 min post dose by stereoscopic microscopy; type: functional, organism-based; outline: as §2
Heterodera zeae [13] = assay: Nematicidal activity against Heterodera zeae infective stage larvae assessed as nematode mortality at 2% under dark conditions measured 5 to 60 min post dose by stereoscopic microscopy; type: functional, organism-based; outline: as §2
Heterodera zeae [14] = assay: Nematicidal activity against Heterodera zeae infective stage larvae assessed as nematode mortality at 5% under dark conditions measured 5 to 60 min post dose by stereoscopic microscopy; type: functional, organism-based; outline: as §2
Heterodera zeae [15] = assay: Nematicidal activity against Heterodera zeae infective stage larvae assessed as nematode mortality at 0.125% under light conditions measured 5 to 60 min post dose by stereoscopic microscopy; type: functional, organism-based; outline: as §2
Heterodera zeae [16] = assay: Nematicidal activity against Heterodera zeae infective stage larvae assessed as nematode mortality at 0.25% under light conditions measured 5 to 60 min post dose by stereoscopic microscopy; type: functional, organism-based; outline: as §2
Heterodera zeae [17] = assay: Nematicidal activity against Heterodera zeae infective stage larvae assessed as nematode mortality at 0.5% under light conditions measured 5 to 60 min post dose by stereoscopic microscopy; type: functional, organism-based; outline: as §2
Heterodera zeae [18] = assay: Nematicidal activity against Heterodera zeae infective stage larvae assessed as nematode mortality at 1% under light conditions measured 5 to 60 min post dose by stereoscopic microscopy; type: functional, organism-based; outline: as §2
Heterodera zeae [19] = assay: Nematicidal activity against Heterodera zeae infective stage larvae assessed as nematode mortality at 2% under light conditions measured 5 to 60 min post dose by stereoscopic microscopy; type: functional, organism-based; outline: as §2
Heterodera zeae [20] = assay: Nematicidal activity against Heterodera zeae infective stage larvae assessed as nematode mortality at 5% under light conditions measured 5 to 60 min post dose by stereoscopic microscopy; type: functional, organism-based; outline: as §2
Heterodera zeae [21] = assay: Nematicidal activity against Heterodera zeae infective stage larvae assessed as nematode mortality at 0.125% under dark conditions measured 48 hr post dose by stereoscopic microscopy; type: functional; outline: as §1
Heterodera zeae [22] = assay: Nematicidal activity against Heterodera zeae infective stage larvae assessed as nematode mortality at 0.25% under dark conditions measured 48 hr post dose by stereoscopic microscopy; type: functional; outline: as §1
Heterodera zeae [23] = assay: Nematicidal activity against Heterodera zeae infective stage larvae assessed as nematode mortality at 0.125% under dark conditions measured 24 hr post dose by stereoscopic microscopy; type: functional; outline: as §1
Heterodera zeae [24] = assay: Nematicidal activity against Heterodera zeae infective stage larvae assessed as nematode mortality at 0.25% under dark conditions measured 24 hr post dose by stereoscopic microscopy; type: functional; outline: as §1
Heterodera zeae [25] = assay: Nematicidal activity against Heterodera zeae infective stage larvae assessed as nematode mortality at 0.5% under dark conditions measured 24 hr post dose by stereoscopic microscopy; type: functional; outline: as §1
Heterodera zeae [26] = assay: Nematicidal activity against Heterodera zeae infective stage larvae assessed as nematode mortality at 1% under dark conditions measured 48 hr post dose by stereoscopic microscopy; type: functional; outline: as §1
Heterodera zeae [27] = assay: Nematicidal activity against Heterodera zeae infective stage larvae assessed as nematode mortality at 1% under light conditions measured 48 hr post dose by stereoscopic microscopy; type: functional; outline: as §1
Heterodera zeae [28] = assay: Nematicidal activity against Heterodera zeae infective stage larvae assessed as nematode mortality at 0.125% under dark conditions measured 72 hr post dose by stereoscopic microscopy; type: functional; outline: as §1
Heterodera zeae [29] = assay: Nematicidal activity against Heterodera zeae infective stage larvae assessed as nematode mortality at 0.25% under dark conditions measured 72 hr post dose by stereoscopic microscopy; type: functional; outline: as §1
Heterodera zeae [30] = assay: Nematicidal activity against Heterodera zeae infective stage larvae assessed as nematode mortality at 0.5% under dark conditions measured 48 hr post dose by stereoscopic microscopy; type: functional; outline: as §1
Heterodera zeae [31] = assay: Nematicidal activity against Heterodera zeae infective stage larvae assessed as nematode mortality at 0.125% under light conditions measured 72 hr post dose by stereoscopic microscopy; type: functional; outline: as §1
Heterodera zeae [32] = assay: Nematicidal activity against Heterodera zeae infective stage larvae assessed as nematode mortality at 0.25% under light conditions measured 72 hr post dose by stereoscopic microscopy; type: functional; outline: as §1
Heterodera zeae [33] = assay: Nematicidal activity against Heterodera zeae infective stage larvae assessed as nematode mortality at 0.5% under light conditions measured 72 hr post dose by stereoscopic microscopy; type: functional; outline: as §1
Heterodera zeae [34] = assay: Nematicidal activity against Heterodera zeae infective stage larvae assessed as nematode mortality at 0.5% under dark conditions measured 72 hr post dose by stereoscopic microscopy; type: functional; outline: as §1

Row | Structure (SMILES) | mortality (Heterodera zeae [1]) | mortality (Heterodera zeae [2]) | mortality (Heterodera zeae [3]) | mortality (Heterodera zeae [4]) | mortality (Heterodera zeae [5]) | mortality (Heterodera zeae [6]) | mortality (Heterodera zeae [7]) | mortality (Heterodera zeae [8]) | Activity (Heterodera zeae [9]) | Activity (Heterodera zeae [10]) | Activity (Heterodera zeae [11]) | Activity (Heterodera zeae [12]) | Activity (Heterodera zeae [13]) | Activity (Heterodera zeae [14]) | Activity (Heterodera zeae [15]) | Activity (Heterodera zeae [16]) | Activity (Heterodera zeae [17]) | Activity (Heterodera zeae [18]) | Activity (Heterodera zeae [19]) | Activity (Heterodera zeae [20]) | further results
1 | CCCCCCCC/C=C\CCCCCCCC(=O)O [OLEIC ACID] | 100% | 50% | 50% | 50% | 10% | 10% | 50% | 50% | inactive | inactive | inactive | inactive | inactive | inactive | inactive | inactive | inactive | inactive | inactive | inactive | mortality (Heterodera zeae [21]): 10%; mortality (Heterodera zeae [22]): 10%; mortality (Heterodera zeae [23]): 10%; mortality (Heterodera zeae [24]): 10%; mortality (Heterodera zeae [25]): 40%; mortality (Heterodera zeae [26]): 100%; mortality (Heterodera zeae [27]): 100%; mortality (Heterodera zeae [28]): 10%; mortality (Heterodera zeae [29]): 10%; mortality (Heterodera zeae [30]): 100%; mortality (Heterodera zeae [31]): 100%; mortality (Heterodera zeae [32]): 100%
2 | CCCCCCCCCCCCCCCCCC(=O)O [STEARIC ACID] | 70% | 100% | 50% | 70% | 50% | 40% | 50% | 100% | inactive | inactive | inactive | inactive | inactive | inactive | inactive | inactive | inactive | inactive | inactive | inactive | mortality (Heterodera zeae [33]): 100%; mortality (Heterodera zeae [21]): 50%; mortality (Heterodera zeae [22]): 70%; mortality (Heterodera zeae [23]): 40%; mortality (Heterodera zeae [24]): 40%; mortality (Heterodera zeae [25]): 50%; mortality (Heterodera zeae [26]): 100%; mortality (Heterodera zeae [28]): 70%; mortality (Heterodera zeae [29]): 100%; mortality (Heterodera zeae [34]): 100%; mortality (Heterodera zeae [30]): 70%; mortality (Heterodera zeae [31]): 70%; mortality (Heterodera zeae [32]): 100%
